# Calls of active or inactive are those of the source. No cut-off for these calls is given here.
# Columns and labels:
# A2780 [1] = assay: Cytotoxicity against human A2780 cells assessed as cell viability at 10 uM after 24 hrs by MTT assay relative to control; type: functional; conditions: A2780, 24 h, read-out: Activity
# How it was run: (§1)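 MTT viability assay in human A2780 and MCF-7 cancer cells. Cells were exposed to compound at 10 μM for 24 h. Results are given as percent cell viability relative to the respective untreated control.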
# MCF7 [2] = assay: Cytotoxicity against human MCF7 cells assessed as cell viability at 10 uM after 24 hrs by MTT assay relative to control; type: functional; conditions: MCF7, 24 h, read-out: Activity; how it was run: as §1
# [3] = Cytotoxicity against rat H9c2 cells assessed as cell viability at 10 uM after 24 hrs by MTT assay relative to control; type: cell-based; conditions: read-out: Activity
# A2780 [4] = assay: Induction of cell cycle arrest at G2/M phase in human A2780 cells assessed as modulation of cyclin expression; type: functional, cell-based
# A2780 [5] = assay: Induction of apoptosis in human A2780 cells assessed as caspase 8 activation; type: functional, cell-based
# A2780 [6] = assay: Induction of apoptosis in human A2780 cells assessed as caspase 3 activation; type: functional, cell-based
# A2780 [7] = assay: Induction of Fas/CD95 expression in human A2780 cells; type: functional, cell-based
# [8] = target: Signal transducer and activator of transcription 3 (Homo sapiens) (UniProt P40763); assay: Inhibition of STAT3 phosphorylation at Tyr705 in human A2780 cells; type: cell-based
# Signal transducer and activator of transcription 3 (Homo sapiens), sequence (P40763 whole entry): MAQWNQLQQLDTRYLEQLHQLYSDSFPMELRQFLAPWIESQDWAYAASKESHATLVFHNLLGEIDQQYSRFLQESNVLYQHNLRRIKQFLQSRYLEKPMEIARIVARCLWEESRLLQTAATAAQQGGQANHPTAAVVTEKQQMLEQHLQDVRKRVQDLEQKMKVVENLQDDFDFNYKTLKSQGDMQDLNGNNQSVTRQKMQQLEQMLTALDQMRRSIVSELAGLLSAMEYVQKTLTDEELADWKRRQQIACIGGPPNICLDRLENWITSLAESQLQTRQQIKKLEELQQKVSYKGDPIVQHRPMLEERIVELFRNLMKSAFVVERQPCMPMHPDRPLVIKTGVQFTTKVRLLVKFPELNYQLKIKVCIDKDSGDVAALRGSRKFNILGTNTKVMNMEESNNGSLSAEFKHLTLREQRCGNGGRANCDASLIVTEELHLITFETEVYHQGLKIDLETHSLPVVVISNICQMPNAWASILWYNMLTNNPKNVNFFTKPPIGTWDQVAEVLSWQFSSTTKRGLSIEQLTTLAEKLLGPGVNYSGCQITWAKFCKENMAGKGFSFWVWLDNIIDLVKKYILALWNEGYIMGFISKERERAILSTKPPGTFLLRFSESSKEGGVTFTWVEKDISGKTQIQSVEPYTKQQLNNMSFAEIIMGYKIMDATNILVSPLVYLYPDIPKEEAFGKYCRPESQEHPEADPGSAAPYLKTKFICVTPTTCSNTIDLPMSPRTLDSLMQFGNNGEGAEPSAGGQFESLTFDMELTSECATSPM
# [9] = target: Tyrosine-protein kinase JAK1 (Homo sapiens) (UniProt P23458); assay: Inhibition of JAK1 phosphorylation in human A2780 cells; type: cell-based
# Tyrosine-protein kinase JAK1 (Homo sapiens), sequence (P23458 whole entry): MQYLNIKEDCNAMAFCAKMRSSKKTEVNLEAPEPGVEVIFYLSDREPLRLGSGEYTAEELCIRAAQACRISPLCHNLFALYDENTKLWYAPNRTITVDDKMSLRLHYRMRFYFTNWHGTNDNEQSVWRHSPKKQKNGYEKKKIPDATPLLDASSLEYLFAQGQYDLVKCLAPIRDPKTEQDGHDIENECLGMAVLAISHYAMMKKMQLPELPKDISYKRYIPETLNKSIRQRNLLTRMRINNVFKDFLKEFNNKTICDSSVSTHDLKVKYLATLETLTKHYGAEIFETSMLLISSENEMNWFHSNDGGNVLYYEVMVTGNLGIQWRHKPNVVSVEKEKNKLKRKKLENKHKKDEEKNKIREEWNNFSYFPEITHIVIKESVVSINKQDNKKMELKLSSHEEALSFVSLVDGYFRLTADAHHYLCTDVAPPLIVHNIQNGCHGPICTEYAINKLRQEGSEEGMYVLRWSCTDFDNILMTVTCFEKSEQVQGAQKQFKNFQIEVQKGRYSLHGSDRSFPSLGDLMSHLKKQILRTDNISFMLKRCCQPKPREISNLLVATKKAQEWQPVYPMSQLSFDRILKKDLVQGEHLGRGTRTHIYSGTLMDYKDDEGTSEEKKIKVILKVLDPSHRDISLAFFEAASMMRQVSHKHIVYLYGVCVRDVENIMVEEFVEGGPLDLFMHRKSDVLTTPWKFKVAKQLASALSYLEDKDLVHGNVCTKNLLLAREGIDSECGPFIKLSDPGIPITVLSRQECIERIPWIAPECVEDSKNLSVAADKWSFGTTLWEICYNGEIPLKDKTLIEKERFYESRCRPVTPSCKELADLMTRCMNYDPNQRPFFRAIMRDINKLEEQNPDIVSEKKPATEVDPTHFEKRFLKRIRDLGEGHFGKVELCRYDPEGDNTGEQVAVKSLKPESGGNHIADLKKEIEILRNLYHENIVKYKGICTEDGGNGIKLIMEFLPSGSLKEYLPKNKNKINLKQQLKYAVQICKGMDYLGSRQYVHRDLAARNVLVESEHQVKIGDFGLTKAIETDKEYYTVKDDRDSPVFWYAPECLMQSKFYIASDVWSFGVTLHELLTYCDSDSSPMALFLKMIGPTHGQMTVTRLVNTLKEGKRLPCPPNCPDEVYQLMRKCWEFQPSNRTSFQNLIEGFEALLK
# [10] = Inhibition of JAK/STAT3 pathway in human A2780 cells assessed as reduction in Bcl-xL level; type: cell-based
# [11] = Inhibition of JAK/STAT3 pathway in human A2780 cells assessed as reduction in Bcl-2 level; type: cell-based
# [12] = Inhibition of JAK/STAT3 pathway in human A2780 cells assessed as reduction in survivin level; type: cell-based
# [13] = Inhibition of JAK/STAT3 pathway in human A2780 cells assessed as reduction in VEGF level; type: cell-based
# Liver = assay: Biodistribution in ip dosed rat liver after 3 hrs; type: ADME, organism-based; conditions: in vivo
# Kidney = assay: Biodistribution in ip dosed rat kidney after 3 hrs; type: ADME, organism-based; conditions: in vivo
# Rattus norvegicus = assay: Biodistribution in ip dosed rat stomach after 3 hrs; type: ADME, organism-based; conditions: in vivo
# Blood = assay: Biodistribution in ip dosed rat blood after 3 hrs; type: ADME, organism-based; conditions: in vivo
# A2780 [14] = assay: Antitumor activity against human A2780 cells in xenograft model assessed as tumor growth inhibition; type: functional, cell-based
# A2780 [15] = assay: Antitumor activity against human A2780 cells in xenograft model assessed as reduction of STAT3 phosphorylation at Tyr705/Ser727 level in tumor; type: functional, cell-based
# A2780 [16] = assay: Antitumor activity against human A2780 cells in xenograft model assessed as reduction of JAK phosphorylation level in tumor; type: functional, cell-based
# A2780 [17] = assay: Antitumor activity against human A2780 cells in xenograft model assessed as increase of caspase 3 level in tumor; type: functional, cell-based
# A2780 [18] = assay: Antitumor activity against human A2780 cells in xenograft model assessed as increase of PARP level in tumor; type: functional, cell-based
# [19] = target: Signal transducer and activator of transcription 3 (Homo sapiens) (UniProt P40763); assay: Inhibition of STAT3 phosphorylation at Tyr705/Ser727 in human A2780 cells by Western blot analysis; type: cell-based
# [20] = target: Signal transducer and activator of transcription 3 (Homo sapiens) (UniProt P40763); assay: Inhibition of STAT3 phosphorylation at Tyr705/Ser727 in human MCF7 cells by Western blot analysis; type: cell-based
# A2780 [21] = assay: Induction of apoptosis in human A2780 cells assessed as caspase 3 activation by Western blot analysis; type: functional, cell-based
# MCF7 [22] = assay: Induction of apoptosis in human MCF7 cells assessed as caspase 3 activation by Western blot analysis; type: functional, cell-based
# A2780 [23] = assay: Induction of apoptosis in human A2780 cells assessed as cleavage of PARP by Western blot analysis; type: functional, cell-based
# MCF7 [24] = assay: Induction of apoptosis in human MCF7 cells assessed as cleavage of PARP by Western blot analysis; type: functional, cell-based
# Homo sapiens = species on record: Homo sapiens; assay: Cytotoxicity against human A2780DDP cells by MTT assay; type: functional, cell-based
# OV4 = assay: Cytotoxicity against human OV4 cells by MTT assay; type: functional, cell-based
# SK-OV-3 = assay: Cytotoxicity against human SKOV3 cells by MTT assay; type: functional, cell-based
# PA-1 = assay: Cytotoxicity against human PA1 cells by MTT assay; type: functional, cell-based
# OVCA3 = assay: Cytotoxicity against human OVCA3 cells by MTT assay; type: functional, cell-based
# A2780 [25] = assay: Induction of cell cycle arrest at G2/M phase in human A2780 cells assessed as modulation of p53 expression; type: functional, cell-based
# A2780 [26] = assay: Induction of cell cycle arrest at G2/M phase in human A2780 cells assessed as modulation of p21 expression; type: functional, cell-based
# A2780 [27] = assay: Induction of cell cycle arrest at G2/M phase in human A2780 cells assessed as modulation of p27 expression; type: functional, cell-based
# A2780 [28] = assay: Induction of cell cycle arrest at G2/M phase in human A2780 cells assessed as modulation of CDK2 expression; type: functional, cell-based
structure (smiles),measurement,setting,value
CC1(C)C=C(NC(=O)N2C/C(=C\c3ccc(F)cc3)C(=O)/C(=C/c3ccc(F)cc3)C2)C(C)(C)N1[O],viability at 10 µM,A2780 [1],5.9%
same,viability at 10 µM,MCF7 [2],12.6%
same,"viability at 24 h, 10 µM",[3],36.7%
CC1(C)C=C(CN2C/C(=C\c3ccccc3F)C(=O)/C(=C/c3ccccc3F)C2)C(C)(C)N1[O],viability at 10 µM,A2780 [1],12.5%
same,viability at 10 µM,MCF7 [2],53.5%
same,"viability at 24 h, 10 µM",[3],86.3%
COc1ccc(/C=C2\CNC/C(=C\c3ccc(OC)c(OC)c3OC)C2=O)c(OC)c1OC,viability at 10 µM,A2780 [1],11%
same,viability at 10 µM,MCF7 [2],56.6%
same,"viability at 24 h, 10 µM",[3],32.3%
CC1=C(CN2C/C(=C\c3ccc(F)cc3)C(=O)/C(=C/c3ccc(F)cc3)C2)C(C)(C)N([O])C1(C)C,viability at 10 µM,A2780 [1],6.75%
same,viability at 10 µM,MCF7 [2],42%
same,"viability at 24 h, 10 µM",[3],56.8%
CC1(C)C=C(C(=O)N2C/C(=C\c3ccc(F)cc3)C(=O)/C(=C/c3ccc(F)cc3)C2)C(C)(C)N1[O],viability at 10 µM,A2780 [1],4.54%
same,viability at 10 µM,MCF7 [2],12.4%
same,"viability at 24 h, 10 µM",[3],33.3%
CC1(C)c2cnc(CN3C/C(=C\c4ccc(F)cc4)C(=O)/C(=C/c4ccc(F)cc4)C3)cc2C(C)(C)N1[O],viability at 10 µM,A2780 [1],5.26%
same,viability at 10 µM,MCF7 [2],42.7%
same,"viability at 24 h, 10 µM",[3],46.6%
CC1(C)c2ccc(CN3C/C(=C\c4ccc(F)cc4)C(=O)/C(=C/c4ccc(F)cc4)C3)cc2C(C)(C)N1[O],viability at 10 µM,A2780 [1],9.5%
same,viability at 10 µM,MCF7 [2],46.2%
same,"viability at 24 h, 10 µM",[3],26.4%
O=C1/C(=C/c2ccccc2F)CNC/C1=C\c1ccccc1F,viability at 10 µM,A2780 [1],12.8%
same,viability at 10 µM,MCF7 [2],34.5%
same,"viability at 24 h, 10 µM",[3],32.9%
CC1(C)CCC(C)(C#CCN2C/C(=C\c3ccc(F)cc3)C(=O)/C(=C/c3ccc(F)cc3)C2)N1[O] (stereo not given),viability at 10 µM,A2780 [1],5.89%
same,viability at 10 µM,MCF7 [2],38.3%
same,"viability at 24 h, 10 µM",[3],50.7%
O=C1/C(=C/c2ccc(C(F)(F)F)cc2)CNC/C1=C\c1ccc(C(F)(F)F)cc1,viability at 10 µM,A2780 [1],13.1%
same,viability at 10 µM,MCF7 [2],20.2%
same,"viability at 24 h, 10 µM",[3],51.7%
CC1(C)CCC(C)(/C=C/CN2C/C(=C\c3ccc(F)cc3)C(=O)/C(=C/c3ccc(F)cc3)C2)N1[O] (stereo not given),viability at 10 µM,A2780 [1],5.81%
same,viability at 10 µM,MCF7 [2],43.1%
same,"viability at 24 h, 10 µM",[3],51.9%
CC1(C)C=C(CN2C/C(=C\c3ccc(C(F)(F)F)cc3)C(=O)/C(=C/c3ccc(C(F)(F)F)cc3)C2)C(C)(C)N1[O],viability at 10 µM,A2780 [1],5.85%
same,viability at 10 µM,MCF7 [2],14.2%
same,"viability at 24 h, 10 µM",[3],17.1%
CC1(C)C=C(CN2C/C(=C\c3ccc(F)cc3)C(=O)/C(=C/c3ccc(F)cc3)C2)C(C)(C)N1,viability at 10 µM,A2780 [1],4.79%
same,viability at 10 µM,MCF7 [2],28.3%
same,"viability at 24 h, 10 µM",[3],78.8%
CC1(C)C=C(CN2C/C(=C\c3ccc(F)cc3)C(=O)/C(=C/c3ccc(F)cc3)C2)C(C)(C)N1[O],Activity,A2780 [4],Active
same,Activity,A2780 [5],Active
same,Activity,A2780 [6],Active
same,Activity,A2780 [7],Active
same,inhibition,[8],Active
same,inhibition,[9],Active
same,inhibition,[10],Active
same,inhibition,[11],Active
same,inhibition,[12],Active
same,inhibition,[13],Active
same,viability at 10 µM,A2780 [1],20.5%
same,viability at 10 µM,MCF7 [2],16.6%
same,"viability at 24 h, 10 µM",[3],88.5%
same,Drug uptake,Liver,Active
same,Drug uptake,Kidney,Active
same,Drug uptake,Rattus norvegicus,Active
same,Drug uptake,Blood,Active
same,growth inhibition (GI),A2780 [14],Dose-dependent effect
same,Activity,A2780 [15],Active
same,Activity,A2780 [16],Active
same,Activity,A2780 [17],Active
same,Activity,A2780 [18],Active
same,inhibition,[19],Active
same,inhibition,[20],Active
same,Activity,A2780 [21],Active
same,Activity,MCF7 [22],Active
same,Activity,A2780 [23],Active
same,Activity,MCF7 [24],Active
same,Activity,Homo sapiens,Active
same,Activity,OV4,Active
same,Activity,SK-OV-3,Active
same,Activity,PA-1,Active
same,Activity,OVCA3,Active
same,Activity,A2780 [25],Active
same,Activity,A2780 [26],Active
same,Activity,A2780 [27],Active
same,Activity,A2780 [28],Active
CC1(C)C=C(CN2C/C(=C\c3ccc(F)cc3)C(=O)/C(=C/c3ccc(F)cc3)C2)CC(C)(C)N1[O],viability at 10 µM,A2780 [1],6.86%
same,viability at 10 µM,MCF7 [2],20.1%
same,"viability at 24 h, 10 µM",[3],51.4%
O=C1/C(=C/c2ccc(F)cc2)CNC/C1=C\c1ccc(F)cc1,viability at 10 µM,A2780 [1],12.4%
same,viability at 10 µM,MCF7 [2],17.1%
same,"viability at 24 h, 10 µM",[3],61.4%
COc1ccc(/C=C2\CN(CC3=CC(C)(C)N([O])C3(C)C)C/C(=C\c3ccc(OC)c(OC)c3OC)C2=O)c(OC)c1OC,viability at 10 µM,A2780 [1],26.1%
same,viability at 10 µM,MCF7 [2],28%
same,"viability at 24 h, 10 µM",[3],53.1%

# Reference: ChEMBL document CHEMBL1811768, “Synthesis of N-substituted 3,5-bis(arylidene)-4-piperidones with high antitumor and antioxidant activity” (J Med Chem, 2011)
